How the values were obtained:
[1] = folding enthalpy; higher = less favourable; fluorescence melt of hairpins on a sequencing array, two-state fit; details: sodium 0.088 M
Summary of the method: (§1)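 On a sequenced MiSeq flow cell, library hairpins with annealed Cy3 and quencher oligos were imaged for Cy3 fluorescence in 2.5 °C steps up to 60 °C, in 50 mM Na-HEPES pH 8.0, 25 mM NaCl. Normalisation used pre-quench Cy3 and control constructs. Bootstrapped two-state fits gave melting temperature and folding enthalpy, combined by inverse variance across four replicates and with fitted temperatures raised by 9.35 °C to match UV melts.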

[2] = melting temperature; fluorescence melt of hairpins on a sequencing array, two-state fit, raised by 9.35 °C to match UV melts; details: sodium 0.088 M
Summary of the method: as §1

Row | Sequence | folding enthalpy [1] | Tm [2]
1 | GATCCGTTCGCGGATC ((((((....)))))) | -50.4 kcal/mol | 61.3 °C
2 | GTGTTCCGAAAGGATCAC (((.(((....))).))) | -34.4 kcal/mol | 51.5 °C
3 | GCCGTGTCGAAAGACGGC (((..(((....)))))) | -31.4 kcal/mol | 58.9 °C
4 | GAGCACCGAAAGGTCTC (((.(((....)))))) | -24.1 kcal/mol | 47.6 °C
5 | GATCGCGCCTGCGATC ((((((....)))))) | -26.7 kcal/mol | 69.3 °C
6 | GCGTGGGGAAACCCGTGC ((..(((....)))..)) | -26.1 kcal/mol | 46.2 °C
7 | GGAGTCGAAAGACGGTCC ((((((....)))..))) | -14.1 kcal/mol | 39.2 °C
8 | GCTGACGGAAACGTTAGC (((.(((....))).))) | -43 kcal/mol | 53.6 °C
9 | GCGGTTTCCGC ((((...)))) | -29.4 kcal/mol | 60.5 °C
10 | GCCGGCGAAAGCCTTGGC ((((((....)))..))) | -20.8 kcal/mol | 54.8 °C
11 | GAGTTTGGAAACAAGCTC (((.(((....))).))) | -34.8 kcal/mol | 44.5 °C
12 | CGCCTCGGAAACGATGCG (((.(((....))).))) | -48 kcal/mol | 49.9 °C
13 | GCGAACGAAAGTTCCGC ((((((....))).))) | -29.9 kcal/mol | 54 °C
14 | GTAGGGGGAAACCCCTGC (.(((((....))))).) | -21.9 kcal/mol | 53.2 °C
15 | GGTGCTCGAAAGAGGACC (((.(((....))).))) | -47.6 kcal/mol | 59.7 °C
16 | GCTCCGCGAAAGCAGTGC ((.(.((....)).).)) | -12.5 kcal/mol | 41.4 °C
17 | GTTGAGGGAAACCTCAGC (.(((((....))))).) | -25.4 kcal/mol | 46.3 °C
18 | GGAGAGGCGAAAGCCTCC (((..(((....)))))) | -7.4 kcal/mol | 49.5 °C
19 | CGTTGTCGGAAACGAACG (((..(((....)))))) | -11.6 kcal/mol | 35.1 °C
20 | GATCTGTATCAGATC ((((((...)))))) | -34.4 kcal/mol | 48.2 °C
21 | GTGCCCGAAAGGGAACAC ((((((....)))..))) | -15.2 kcal/mol | 52.5 °C
22 | GTAGCCGAAAGGCCATAC ((((((....)))..))) | -8.17 kcal/mol | 22.3 °C
23 | GACGCGGGAAACCGCGCC (.(((((....))))).) | -11.8 kcal/mol | 55 °C

Row | Sequence | folding enthalpy [1] | Tm [2]
24 | GACGCCGAAAGGCAGGTC ((((((....)))..))) | -16.2 kcal/mol | 52.1 °C
25 | GAACGCGAAAGCGCTTC ((((((....))).))) | -14.3 kcal/mol | 48.6 °C
26 | GGACTACGAAAGTATCC (((.(((....)))))) | -21.5 kcal/mol | 36.8 °C
27 | GATCCCCCAGGGATC ((((((...)))))) | -33.9 kcal/mol | 63.8 °C
28 | CGAGTGAAAACTCG (((((....))))) | -24.6 kcal/mol | 54.6 °C
29 | GATCGGCGGACCGATC ((((((....)))))) | -38.8 kcal/mol | 57.2 °C
30 | GCAATGCGAAAGCAGAGC ((..(((....)))..)) | -19.5 kcal/mol | 55 °C
31 | GGCACGGGAAACCGCACC ((..(((....)))..)) | -10.3 kcal/mol | 32.4 °C
32 | GCTCTCCGAAAGGAAGC (((.(((....)))))) | -25.8 kcal/mol | 47.8 °C
33 | GCGTCAGGAAACCAACGC ((((..(....)..)))) | -25.1 kcal/mol | 40.3 °C
34 | GCGACAACGAAAGTTCGC (((..(((....)))))) | -28.6 kcal/mol | 49.4 °C
35 | GGTCACGGAAACACGACC ((((..(....)..)))) | -18.5 kcal/mol | 34.5 °C
36 | GTTGTGCGAAAGCATAAC (((.(((....))).))) | -30.5 kcal/mol | 54 °C
37 | GCGGACGAAAGTCGACGC ((((((....)))..))) | -27.3 kcal/mol | 54.8 °C
38 | GAGTTGGGAAACCAACTC (((((((....))))))) | -39.4 kcal/mol | 62 °C
39 | GCAATGCGAAAGCAATGC (((.(((....))).))) | -40 kcal/mol | 56.5 °C
40 | GATCAAATCTTGATC ((((((...)))))) | -27.8 kcal/mol | 42 °C
41 | GATCACAGATGTGATC ((((((....)))))) | -37.8 kcal/mol | 56.8 °C
42 | GCAACAGCGAAAGCTTGC (((..(((....)))))) | -19.5 kcal/mol | 46.6 °C
43 | GCGGTCGAAAGACAACGC ((((((....)))..))) | -27.7 kcal/mol | 56.6 °C
44 | CGGATTCGGAAACGACCG (((..(((....)))))) | -17.8 kcal/mol | 35.7 °C
45 | GCAGTGGGAAACCACTAC (.(((((....))))).) | -12.9 kcal/mol | 41.1 °C
46 | GCTTACCGAAAGGTAGC (((.(((....)))))) | -19.8 kcal/mol | 53 °C

Row | Sequence | folding enthalpy [1] | Tm [2]
47 | GTCTACGAAAGTATGGAC ((((((....)))..))) | -16.3 kcal/mol | 31.3 °C
48 | GGCACCGAAAGGTGCGCC ((((((....)))..))) | -6.18 kcal/mol | 66.1 °C
49 | GATCGTGGTGACGATC ((((((....)))))) | -39.1 kcal/mol | 57.6 °C
50 | GTACACGGAAACGCGTAC ((((.((....)).)))) | -40.1 kcal/mol | 48.3 °C
51 | GCGTTCGGAAACGAGCGC (((.(((....))).))) | -33.6 kcal/mol | 66 °C
52 | GCCCTAACGAAAGTTGGC (((..(((....)))))) | -20.7 kcal/mol | 38.5 °C
53 | GGCCTCGAAAGAGTCGCC ((((((....)))..))) | -23.3 kcal/mol | 45 °C
54 | GCTCAGCGAAAGCGTAGC (((..((....))..))) | -18.1 kcal/mol | 49.7 °C
55 | GATCAGCTCTCTGATC ((((((....)))))) | -36.9 kcal/mol | 49.3 °C
56 | GGCCTTGGAAACAGGGTC (.((.((....)).)).) | -25 kcal/mol | 37.6 °C
57 | CGGACGGAAACGTTCCG ((((((....))).))) | -27.5 kcal/mol | 51.2 °C
58 | GATCCAGTACTGGATC ((((((....)))))) | -47.2 kcal/mol | 57.1 °C
59 | GATCTAGCGATAGATC ((((((....)))))) | -34.7 kcal/mol | 46 °C
60 | GCTTAACGAAAGTTCAGC (((.(((....))).))) | -31.6 kcal/mol | 44.4 °C
61 | GATAGCGAAAGCTTATC ((((((....))).))) | -13.7 kcal/mol | 39 °C
62 | GCGTACTACGC ((((...)))) | -24.6 kcal/mol | 55.2 °C
63 | GATCTGTTTGCAGATC ((((((....)))))) | -40.6 kcal/mol | 54.8 °C
64 | GCCTCAGCGAAAGCTGGC (((..(((....)))))) | -8.88 kcal/mol | 50.9 °C
65 | GTCTGCGAAAGCATAGAC ((((((....)))..))) | -19.9 kcal/mol | 45.9 °C
66 | GAAGACGAAAGTCTTTC ((((((....))).))) | -13.1 kcal/mol | 48.1 °C
67 | GTTGGCGAAAGCCGCAAC ((((((....)))..))) | -9.16 kcal/mol | 26.3 °C
68 | GCCCCGCGAAAGCGTGGC (((.(((....))).))) | -25.4 kcal/mol | 67.4 °C
69 | GGATACCGAAAGGTGTCC (((.(((....))).))) | -44 kcal/mol | 58.8 °C

— the array DNA melting data of Ke et al. (doi:10.1101/2024.01.08.574731)
